Reference: ChEMBL document CHEMBL1125159, “Synthesis and antihyperglycemic activity of novel 5-(naphthalenylsulfonyl)-2,4-thiazolidinediones” (J Med Chem, 1990)
The source made the active and inactive calls. No cut-off for these calls is given here.

How the values were obtained:
Mus musculus [1] = assay: Plasma glucose level in diabetic db/db mice at a dose of 100 mg/kg per day for four days administered orally after fed state
[2] = Ionization constant for the compound; assay type: physicochemical
Mus musculus [3] = organism: Mus musculus; assay: Percent decrease in blood glucose relative to vehicle-treated group with use of four to six mice; assay type: functional
Outline: (§1)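 Male genetically diabetic db/db mice (C57BL/KsJ, 3–7 months old), 4–6 per group. Compound 100 mg/kg given by oral gavage once daily for 4 days in 2% Tween 80/saline. Mice fasted 18 h before the final dose. Insulin 0.5 unit/kg sc given 2 h after drug. Tail-tip blood taken 2 h later from unanesthetized mice. Plasma glucose reported as percent change versus vehicle group, mean ± SE.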

Rattus norvegicus [4] = assay: Plasma glucose level in 24 hr fasted Sprauge-Dawley rats at a dose of 200 mg/kg per day in four divided doses which were administered intraperitoneally; assay type: functional, organism-based
Outline: (§2)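 24 h-fasted Sprague-Dawley rats were dosed ip at 200 mg/kg per day in four divided doses. They were then anesthetized with halothane and blood was drawn from the iliac artery for blood lactate and plasma glucose. N = 8 rats per group, compared with vehicle (p < 0.05).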

Rattus norvegicus [5] = assay: Blood lactate level in 24 hr fasted Sprauge-Dawley rats at a dose of 200 mg/kg per day in four divided doses which were administered intraperitoneally; assay type: functional; settings: route intraperitoneal
Outline: as §2

Mus musculus [6] = assay: Plasma glucose level in diabetic db/db mice at a dose of 100 mg/kg per day for four days administered orally after 18-h fasted state
Mus musculus [7] = organism: Mus musculus; assay: Decrease in blood glucose in mice compared to vehicle controls.; assay type: functional, organism-based
Outline: as §1

Rattus norvegicus [8] = assay: Evaluated for the blood lactate level in 24 hr fasted Sprague-Dawley rats at a dose of 200 mg/kg/day in four divided doses administered intraperitoneally; assay type: functional; settings: route intraperitoneal
Outline: as §2

Rattus norvegicus [9] = assay: Evaluated for the plasma glucose level in 24 hr fasted Sprauge-Dawley rats at a dose of 200 mg/kg/day in four divided doses administered intraperitoneally; assay type: functional, organism-based
Outline: as §2

Rattus norvegicus [10] = assay: Blood lactate level in 24 hr fasted Sprauge-Dawley rats at a dose of 200 mg/kg per day in four divided doses which were administered intraperitoneally,; assay type: functional; settings: route intraperitoneal
Outline: as §2

| Structure (SMILES) | Decrease (Mus musculus [3]) | Decrease (Mus musculus [7]) | further results |
| --- | --- | --- | --- |
| CC1(COc2ccc(CC3SC(=O)NC3=O)cc2)CCCCC1 (stereo unspecified) [CIGLITAZONE] | -35% | – | Plasma glucose level (Mus musculus [1]): 313 mg/dL; pKa [2]: 6.82; Plasma glucose level (Rattus norvegicus [4]): 83 mg/dL; Blood lactate (Rattus norvegicus [5]): 8 mg/dL; Plasma glucose level (Mus musculus [6]): 285 mg/dL |
| CCOC(=O)Oc1ccc2cc(S(=O)(=O)C3SC(=O)NC3=O)ccc2c1 (stereo unspecified) | – | inactive | – |
| O=C1NC(=O)C(S(=O)(=O)Cc2ccc3ccccc3c2)S1 (stereo unspecified) | – | inactive | – |
| O=C1NC(=O)C(S(=O)(=O)c2ccc(F)cc2)S1 (stereo unspecified) | – | inactive | – |
| COc1ccc2c(S(=O)(=O)C3SC(=O)NC3=O)cccc2c1C(F)(F)F (stereo unspecified) | -40% | – | – |
| O=C1NC(=O)C(Sc2ccc3ccccc3c2Br)S1 (stereo unspecified) | – | inactive | – |
| CC1(S(=O)(=O)c2cccc3ccccc23)SC(=O)NC1=O (stereo unspecified) | – | inactive | – |
| CCOC(=O)Oc1ccc2cc(SC3SC(=O)NC3=O)ccc2c1 (stereo unspecified) | – | inactive | – |
| CN1C(=O)SC(S(=O)(=O)c2cccc3c(Br)cccc23)C1=O (stereo unspecified) | – | inactive | – |
| O=C1NC(=O)C([S+]([O-])c2ccc3ccccc3c2)S1 (stereo unspecified) | – | inactive | – |
| COc1ccc2cc(S(=O)(=O)C3SC(=O)NC3=O)ccc2c1C(F)(F)F (stereo unspecified) | – | inactive | – |
| CCCCCCCCSC1SC(=O)NC1=O (stereo unspecified) | – | inactive | – |
| COc1cccc2cccc(S(=O)(=O)C3SC(=O)NC3=O)c12 (stereo unspecified) | – | inactive | – |
| CCCCCCCCS(=O)(=O)C1SC(=O)NC1=O (stereo unspecified) | – | inactive | – |
| CCOC(=O)Oc1cc2ccc(S(=O)(=O)C3SC(=O)NC3=O)cc2cc1OC(=O)OCC (stereo unspecified) | – | inactive | – |
| O=C1NC(=O)C(S(=O)(=O)c2cccc3ccccc23)S1 (stereo unspecified) | -34% | – | – |
| O=C1NC(=O)C(S(=O)(=O)c2ccc(Br)cc2)S1 (stereo unspecified) | – | inactive | – |

| Structure (SMILES) | Decrease (Mus musculus [3]) | Decrease (Mus musculus [7]) | further results |
| --- | --- | --- | --- |
| O=C1NC(=O)C(Oc2ccc3ccccc3c2)S1 (stereo unspecified) | – | inactive | – |
| O=C1NC(=O)C(S(=O)(=O)c2ccc3cc(OCc4ccccc4)ccc3c2)S1 (stereo unspecified) | – | inactive | – |
| COc1ccc2cc(SC3SC(=O)NC3=O)ccc2c1C(F)(F)F (stereo unspecified) | -32% | – | – |
| CCOC(=O)Oc1cc2ccc(SC3SC(=O)NC3=O)cc2cc1OC(=O)OCC (stereo unspecified) | -22% | – | – |
| O=C1NC(=O)C(Sc2ccc3cc(O)ccc3c2)S1 (stereo unspecified) | -19% | – | – |
| N=C(N)NC(=N)NCCc1ccccc1 [PHENFORMIN] | – | – | Blood lactate (Rattus norvegicus [8]): 12.2 mg/dL; Plasma glucose level (Rattus norvegicus [9]): 85 mg/dL |
| O=C1NC(=O)C(Sc2ccc3cc(O)c(O)cc3c2)S1 (stereo unspecified) | – | inactive | – |
| O=C1NC(=O)C(S(=O)(=O)c2cccc3c(Br)cccc23)S1 (stereo unspecified) | -29% | – | – |
| O=C1NC(=O)C(Sc2ccc3ccccc3c2)S1 (stereo unspecified) | -29% | – | pKa [2]: 5.58 |
| O=C1NC(=O)C(Cc2ccc3ccccc3c2)S1 (stereo unspecified) | -38% | – | pKa [2]: 6.83 |
| O=C1NC(=O)C(S(=O)(=O)c2ccc3ccccc3c2)S1 (stereo unspecified) | -63% | – | Plasma glucose level (Mus musculus [1]): 352 mg/dL; pKa [2]: 3.95; Blood lactate (Rattus norvegicus [10]): 7.2 mg/dL; Plasma glucose level (Rattus norvegicus [4]): 77 mg/dL; Plasma glucose level (Mus musculus [6]): 243 mg/dL |
| COc1ccc2cc(S(=O)(=O)C3SC(=O)NC3=O)ccc2c1Br (stereo unspecified) | – | inactive | – |
| CN1C(=O)SC(C)(S(=O)(=O)c2cccc3c(Br)cccc23)C1=O (stereo unspecified) | – | inactive | – |
| CC1(COc2ccc(S(=O)(=O)C3SC(=O)NC3=O)cc2)CCCCC1 (stereo unspecified) | – | inactive | – |
| O=C1NC(=O)C(CSc2ccc3ccccc3c2)S1 (stereo unspecified) | – | inactive | – |
| O=C1NC(=O)C(S(=O)(=O)c2ccc3ccccc3c2Br)S1 (stereo unspecified) | – | inactive | – |
